pIC50: −log10 of the molar value.
Tests used:
[1] = molecular target: T1, E3 ubiquitin-protein ligase UHRF1 (Homo sapiens, UniProt Q96T88); assay: Inhibition of UHRF1 (unknown origin) after 30 mins by AlphaScreen assay
T1 sequence (Q96T88 whole entry): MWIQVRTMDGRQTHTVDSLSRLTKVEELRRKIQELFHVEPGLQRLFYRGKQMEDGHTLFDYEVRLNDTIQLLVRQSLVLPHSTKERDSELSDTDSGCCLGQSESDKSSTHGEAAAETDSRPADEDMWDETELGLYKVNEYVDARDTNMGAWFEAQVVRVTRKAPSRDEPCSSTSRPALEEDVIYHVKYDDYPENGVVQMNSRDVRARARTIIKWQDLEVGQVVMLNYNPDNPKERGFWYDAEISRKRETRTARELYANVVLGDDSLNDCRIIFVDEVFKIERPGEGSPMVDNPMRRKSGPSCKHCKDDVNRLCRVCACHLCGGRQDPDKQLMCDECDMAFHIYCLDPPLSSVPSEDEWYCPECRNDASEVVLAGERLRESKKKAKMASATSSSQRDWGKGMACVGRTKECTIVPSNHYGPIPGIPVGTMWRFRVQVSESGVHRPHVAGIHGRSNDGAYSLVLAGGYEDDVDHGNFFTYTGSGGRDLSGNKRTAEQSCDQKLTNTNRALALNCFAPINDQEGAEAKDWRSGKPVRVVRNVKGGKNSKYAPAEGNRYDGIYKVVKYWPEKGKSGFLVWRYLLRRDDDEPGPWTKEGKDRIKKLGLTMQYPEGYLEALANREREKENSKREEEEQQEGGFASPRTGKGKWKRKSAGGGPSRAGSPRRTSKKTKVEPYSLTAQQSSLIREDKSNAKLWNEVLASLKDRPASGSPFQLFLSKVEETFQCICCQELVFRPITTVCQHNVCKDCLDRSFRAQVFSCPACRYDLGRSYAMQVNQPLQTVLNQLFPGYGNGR
In short: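 AlphaScreen competition with histone peptide. Compounds in 3-fold, 10-point dilutions, top 10 or 30 μM; buffer 20 mM Tris pH 8.0, 25 mM NaCl, 2 mM DTT, 0.05% Tween-20. Protein-peptide mix 30 min RT, then streptavidin donor plus nickel-chelate acceptor beads (GST acceptor beads for GST-tagged PHF23, JARID1A) 30 min RT dark. […] Protein-free His6-biotin peptide counterscreen.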

[2] = molecular target: T2, Chromobox protein homolog 7 (Homo sapiens, UniProt O95931); assay: Inhibition of CBX7 (unknown origin) after 30 mins by AlphaScreen assay
T2 sequence (O95931 whole entry): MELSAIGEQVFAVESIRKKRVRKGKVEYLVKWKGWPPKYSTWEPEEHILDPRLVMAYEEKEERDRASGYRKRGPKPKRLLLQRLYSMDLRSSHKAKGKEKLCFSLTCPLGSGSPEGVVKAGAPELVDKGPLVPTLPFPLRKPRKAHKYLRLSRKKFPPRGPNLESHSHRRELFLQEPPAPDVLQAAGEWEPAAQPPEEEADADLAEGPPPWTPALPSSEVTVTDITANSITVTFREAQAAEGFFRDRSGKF
In short: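 AlphaScreen competition with histone peptide. Compounds in 3-fold, 10-point dilutions, top 10 or 30 μM; buffer 20 mM Tris pH 8.0, 25 mM NaCl, 2 mM DTT, 0.05% Tween-20. Protein-peptide mix 30 min RT, then streptavidin donor plus nickel-chelate acceptor beads (GST acceptor beads for GST-tagged PHF23, JARID1A) 30 min RT dark. Protein-free His6-biotin peptide counterscreen.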

## O=C(c1ccc(C(=O)N2CCC(N3CCCC3)CC2)c(Cc2ccccc2)c1)N1CCC(N2CCCC2)CC1
[1]
  pIC50: < 5.00
[2]
  pIC50: < 5.00

## O=C(c1ccc(C(=O)N2CCC3(CCNC3)CC2)cc1)N1CCC(N2CCCC2)CC1
[1]
  pIC50: < 5.00
[2]
  pIC50: < 5.00

## O=C(c1ccc(C(=O)N2CCC(N3CCCC3)CC2)c(Br)c1)N1CCC(N2CCCC2)CC1
[1]
  pIC50: < 5.00
[2]
  pIC50: < 5.00

## O=C(c1ccc(C(=O)N2CCC3(CCNC3)C2)cc1)N1CCC(N2CCCC2)CC1 (stereo not given)
[1]
  pIC50: < 5.00
[2]
  pIC50: < 5.00

## CN(C)C1CCN(C(=O)c2ccc(C(=O)N3CCC(N(C)C)CC3)cc2)CC1
[1]
  pIC50: < 5.00
[2]
  pIC50: < 5.00

## O=C(c1ccc(C(=O)N2CCCC(N3CCCC3)CC2)cc1)N1CCCC(N2CCCC2)CC1 (stereo not given)
[1]
  pIC50: < 5.00
[2]
  pIC50: < 5.00

## CN1CCN2CC(NC(=O)c3ccc(C(=O)N4CCC(N5CCCC5)CC4)cc3)CC2C1 (stereo not given)
[1]
  pIC50: < 5.00
[2]
  pIC50: < 5.00

## CC(C1CCN(C(=O)c2ccc(C(=O)N3CCC(N4CCCC4)CC3)cc2)CC1)N1CCN(C)CC1 (stereo not given)
[1]
  pIC50: < 5.00
[2]
  pIC50: < 5.00

## O=C(c1ccc(C(=O)N2CC3CNCC3C2)cc1)N1CCC(N2CCCC2)CC1 (stereo not given)
[1]
  pIC50: < 5.00
[2]
  pIC50: < 5.00

## CN(C)C1CCN(C(=O)c2ccc(C(=O)N3CCC(N4CCCC4)CC3)cc2)CC1
[1]
  pIC50: < 5.00
[2]
  pIC50: < 5.00

## O=C(c1ccc(C(=O)N2CCC(N3CCCC3)C2)cc1)N1CCC(N2CCCC2)CC1 (stereo not given)
[1]
  pIC50: < 5.00
[2]
  pIC50: < 5.00

## C[N+]1(C2CCN(C(=O)c3ccc(C(=O)N4CCC(N5CCCC5)CC4)cc3)CC2)CCCC1
[1]
  pIC50: < 5.00
[2]
  pIC50: < 5.00

## O=C(c1ccc(C(=O)N2CCC(N3CCCC3)CC2)cc1)N1CCC(N2CCCCCC2)CC1
[1]
  pIC50: < 5.00
[2]
  pIC50: < 5.00

## CN1CCC(N2CCN(C(=O)c3ccc(C(=O)N4CCC(N5CCCC5)CC4)cc3)CC2)CC1
[1]
  pIC50: < 5.00
[2]
  pIC50: < 5.00

## O=C(c1ccc(C(=O)N2CCC(N3CCCC3)CC2)nc1)N1CCC(N2CCCC2)CC1
[1]
  pIC50: < 5.00
[2]
  pIC50: < 5.00

## CN1CCCC1C1CCN(C(=O)c2ccc(C(=O)N3CCC(C4CCCN4C)CC3)cc2)CC1 (stereo not given)
[1]
  pIC50: < 5.00
[2]
  pIC50: < 5.00

## O=C(c1ccc(N2CCC(N3CCCC3)CC2)cc1)N1CCC(N2CCCC2)CC1
[1]
  pIC50: < 5.00
[2]
  pIC50: < 5.00

## O=C(c1ccc(C(=O)N2CCC(N3CCCC3)CC2)cc1)N1CCC(C2CCNCC2)CC1
[1]
  pIC50: < 5.00
[2]
  pIC50: < 5.00

## O=C(c1ccc(C(=O)N2CC3CCC(C2)C3N2CCCC2)cc1)N1CC2CCC(C1)C2N1CCCC1 (stereo not given)
[1]
  pIC50: < 5.00
[2]
  pIC50: < 5.00

## O=C(c1cccc(C(=O)N2CCC(N3CCCC3)CC2)c1)N1CCC(N2CCCC2)CC1
[1]
  pIC50: < 5.00
[2]
  pIC50: < 5.00

## O=C(c1ccccc1C(=O)N1CCC(N2CCCC2)CC1)N1CCC(N2CCCC2)CC1
[1]
  pIC50: < 5.00
[2]
  pIC50: < 5.00

## O=C(c1ccc(C(=O)N2CCC(N3CCCC3)CC2)cc1)N1CCC(C2CCCCC2)CC1
[1]
  pIC50: < 5.00
[2]
  pIC50: < 5.00

## O=C(c1ccc(C(=O)N2CCC(N3CCCC3)CC2)c(C(=O)N2CCC(N3CCCC3)CC2)c1)N1CCC(N2CCCC2)CC1
[1]
  pIC50: < 5.00
[2]
  pIC50: < 5.00

## Nc1cc(C(=O)N2CCC(N3CCCC3)CC2)ccc1C(=O)N1CCC(N2CCCC2)CC1
[1]
  pIC50: < 5.00
[2]
  pIC50: < 5.00

## Cc1cc(C(=O)N2CCC(N3CCCC3)CC2)c(C)cc1C(=O)N1CCC(N2CCCC2)CC1
[1]
  pIC50: < 5.00
[2]
  pIC50: < 5.00

## O=C(c1ccc(S(=O)(=O)N2CCC(N3CCCC3)CC2)cc1)N1CCC(N2CCCC2)CC1
[1]
  pIC50: < 5.00
[2]
  pIC50: < 5.00

## O=C(c1c(F)c(F)c(C(=O)N2CCC(N3CCCC3)CC2)c(F)c1F)N1CCC(N2CCCC2)CC1
[1]
  pIC50: < 5.00
[2]
  pIC50: < 5.00

## O=C(c1ccc(C(=O)N2CCC(N3CCCC3)CC2)c(NCc2ccccc2)c1)N1CCC(N2CCCC2)CC1
[1]
  pIC50: < 5.00
[2]
  pIC50: < 5.00

## O=C(c1ccc2cc(C(=O)N3CCC(N4CCCC4)CC3)ccc2c1)N1CCC(N2CCCC2)CC1
[1]
  pIC50: < 5.00
[2]
  pIC50: < 5.00

## CCN1Cc2ccc(NC(=O)c3ccc(C(=O)N4CCC(N5CCCC5)CC4)cc3)cc2C1
[1]
  pIC50: < 5.00
[2]
  pIC50: < 5.00

## O=C(c1ccc(C(=O)N2CCC(N3CCCC3)CC2)c(-c2ccccc2)c1)N1CCC(N2CCCC2)CC1
[1]
  pIC50: < 5.00
[2]
  pIC50: < 5.00

## O=C(c1ccc(C(=O)N2CC3(CCNC3)C2)cc1)N1CCC(N2CCCC2)CC1
[1]
  pIC50: < 5.00
[2]
  pIC50: < 5.00

## CCN1Cc2ccc(NC(=O)c3ccc(C(=O)N4CC5CCC(C4)C5N4CCCC4)cc3)cc2C1 (stereo not given)
[1]
  pIC50: < 5.00
[2]
  pIC50: < 5.00

## O=C(c1ccc(C(=O)N2CC(N3CCCC3)C2)cc1)N1CCC(N2CCCC2)CC1
[1]
  pIC50: < 5.00
[2]
  pIC50: < 5.00

## O=C(c1ccc(C(=O)N2CCC(N3CCCC3)CC2)c([N+](=O)[O-])c1)N1CCC(N2CCCC2)CC1
[1]
  pIC50: < 5.00
[2]
  pIC50: < 5.00

## O=C(c1ccc(C(=O)N2CCC(C3CCCN3)CC2)cc1)N1CCC(C2CCCN2)CC1 (stereo not given)
[1]
  pIC50: < 5.00
[2]
  pIC50: < 5.00

## CCN1Cc2ccc(NC(=O)c3ccc(C(=O)N4CCC(C5CCCN5)CC4)cc3Nc3ccccc3)cc2C1 (stereo not given)
[1]
  pIC50: < 5.00
[2]
  pIC50: < 5.00

## O=C(c1ccc(C(=O)N2CC3CCC(C2)C3N2CCCC2)cc1)N1CCC(N2CCCC2)CC1 (stereo not given)
[1]
  pIC50: < 5.00
[2]
  pIC50: < 5.00

## O=C(c1cncc(Br)c1)N1CCC(N2CCCC2)CC1
[1]
  pIC50: < 5.00
[2]
  pIC50: < 5.00

## O=C(c1ccc(C(=O)N2CCC(N3CCCC3)CC2)cc1)N1CCC(C2CCCN2)CC1 (stereo not given)
[1]
  pIC50: < 5.00
[2]
  pIC50: < 5.00

## O=C(c1ccc(C(=O)N2CCC(N3CCCC3)CC2)c(Oc2ccccc2)c1)N1CCC(N2CCCC2)CC1
[1]
  pIC50: < 5.00
[2]
  pIC50: < 5.00

## O=C(c1ccc(C(=O)N2CCC(N3CCCC3)CC2)o1)N1CCC(N2CCCC2)CC1
[1]
  pIC50: < 5.00
[2]
  pIC50: < 5.00

## O=C(c1ccc(C(=O)N2CCC(N3CCC3)CC2)cc1)N1CCC(N2CCC2)CC1
[1]
  pIC50: < 5.00
[2]
  pIC50: < 5.00

## O=C(NCCCN1CCCC1)c1ccc(C(=O)N2CCC(N3CCCC3)CC2)cc1
[1]
  pIC50: < 5.00
[2]
  pIC50: < 5.00

## O=C(c1ccc(C(=O)N2CCC(N3CCCC3)CC2)s1)N1CCC(N2CCCC2)CC1
[1]
  pIC50: < 5.00
[2]
  pIC50: < 5.00

## O=C(c1ccc(CN2CCC(N3CCCC3)CC2)cc1)N1CCC(N2CCCC2)CC1
[1]
  pIC50: < 5.00
[2]
  pIC50: < 5.00

## O=C(c1ccc(C(=O)N2CCC(N3CCCC3)CC2)cc1)N1CCCC(N2CCCC2)CC1 (stereo not given)
[1]
  pIC50: < 5.00
[2]
  pIC50: < 5.00

## O=C(c1ccc(C(=O)N2CCC(N3CCOCC3)CC2)cc1)N1CCC(N2CCCC2)CC1
[1]
  pIC50: < 5.00
[2]
  pIC50: < 5.00

## O=C(c1ccc(C(=O)N2CCC(N3CCCC3)CC2)c2ccccc12)N1CCC(N2CCCC2)CC1
[1]
  pIC50: < 5.00
[2]
  pIC50: < 5.00

## O=C(c1ccc(C(=O)N2CCC(N3CCCC3)CC2)cc1)N1CCC(N2CCCCC2)CC1
[1]
  pIC50: < 5.00
[2]
  pIC50: < 5.00
